Test results as given in the RNAGym collection of RNA variant scans (doi:10.1126/science.aae0568).
Fewer inactive variants are shown than the library holds.

B1: tRNA (parent)
chain: GUUCCGUUGGCGUAAUGGUAACGCGUCUCCCUCCUAAGGAGAAGACUGCGGGUUCGAGUCCCGUACGGAACG

Variants of: B1
Assay: yeast fitness relative to wild type (ratio to wild type); higher = fitter; tRNA-Arg(CCU), competitive growth, 37 C, YPD
Method in brief: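 For this measurement, the tRNA-Arg(CCU) gene was varied by chemical synthesis at a 3% per-site mutation rate across 69 sites, and each variant was placed at the native genomic locus in Saccharomyces cerevisiae. The pooled strains went through a 24-hour competition in YPD at 37°C in six parallel replicates, with amplicons from start and end populations read by 100-nucleotide paired-end sequencing. Darwinian fitness relative to wild type followed from the change in each genotype's frequency. Genotypes needed ≥ 100 starting reads, and estimates < 0.5 were set to 0.5.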

Variant	yeast fitness
C24A A36G A37G A69U	≤ 0.5
G23A U35A A65C	≤ 0.5
G23C C29G C33U C46U C55U	≤ 0.5
G23A U35G A70C	≤ 0.5
C24A C31G G51C C55U G58C	≤ 0.5
G23A G58C C61U	0.554
G23U C24G C27U C62G C66G	≤ 0.5
C24A C31A A43U C55U	0.674
C24A A40G C61U	≤ 0.5
G23C U26A G50A A65C	0.533
G23C C49G A70C	≤ 0.5
G23C U53A C55U	0.563
C24A A36U G41C	≤ 0.5
C24A C30U A36G C46A	0.579
G23C C30U C34U G67C	≤ 0.5
G23U G38C A57G	≤ 0.5
G23C C30G C49U A65C	≤ 0.5
C24A C29U	0.643
G23C C33U A43U A45C	≤ 0.5
C24A C27U U54C U59C G68U	≤ 0.5
G23C G39A C62G	≤ 0.5

Variant	yeast fitness
G23C U47C C60G	≤ 0.5
G23C A42C U47A C49G	≤ 0.5
C24A C27A A42G A69U	≤ 0.5
C24A C33U C34A A43U C46G	≤ 0.5
G23C C24G C34G C61U	≤ 0.5
G23U A45G	0.579
G23C C31U C49U	0.58
G23A G67A	0.841
G23A G67C	0.86
G23C G48C A69U	≤ 0.5
C24A C27U U28G	0.511
C24A C30U A57U C62A	≤ 0.5
C24A C31A C55A	≤ 0.5
G23C C49G C62U	≤ 0.5
C24A A40G G48A C49A C61G	≤ 0.5
C24A A36U C61A	0.509
C24A C31U A36G A37G G48A U53G	0.653
G23C C61U	0.703
G23C C61G	0.587
G23C C61A	≤ 0.5
C24A C29G U35A A43C	0.929

Variant	yeast fitness
C24A C27G C29G	0.639
C24A A42U	0.659
G23C C31G G44C U47A A69C	≤ 0.5
G23C U26C C27U C46U A69C	≤ 0.5
C24A A36C G48C G52C	≤ 0.5
C24A A36C A40G	0.789
G23U A37U	≤ 0.5
G23C A45G	0.773
G23C A45C	0.554
C24A C31G C34U	0.616
G23C C33G C46A	0.53
G23C G58C	0.669
C24A C31A C33A C60A	≤ 0.5
G23C A42U A43G	≤ 0.5
G23C C33G A42U C66A	0.643
G23U A40G G63A	≤ 0.5
G23C A37U G41A G63A	0.558
G23C C30G C62U	≤ 0.5
G23C U47A A57G G58C	≤ 0.5
G23C G44C C49U	≤ 0.5
G23C C24G C34G	≤ 0.5

Variant	yeast fitness
G23C C34A A36C A37C A40C G67U	≤ 0.5
C24A A45G C66U	≤ 0.5
G23C C24G C33G A40U C49A	≤ 0.5
C24A C29G U35G A36C	≤ 0.5
G23C C62G C66A	≤ 0.5
G23C C24G G63C A65U	≤ 0.5
C24A C27U U28G G68U	0.529
G23A U64G	0.717
G23A G63C	0.613
G23C C24G G50A A57G	≤ 0.5
C24A C29U A37U C60A C66U	≤ 0.5
G23C C24A A57G G68A	≤ 0.5
C24A C29G C30G C49U	≤ 0.5
C24A C29G A69G	≤ 0.5
G23U A57G	0.665
G23C A40G	0.639
G23C A65G A69U	0.524
C24A C27A U28A A70U	≤ 0.5
C24A C29U A36U C55U	≤ 0.5
G23A G63A A65G	0.524
G23C C66U	0.723
